Hits are enriched below; roughly 1.4% of the tested compounds scored in any of these assays.
Tn7 DDE FP = inhibitors of Tn7 peptide binding to human fibrin DD(E); P02675; FP displacement of FITC-Tn7 peptide from fibrin DD(E); 0% = median of compound wells per plate; inhibition, % at 8.3 µM; hit rate 0.13% among 370,000; AID 720508;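 active = inhibition above the mean of compounds falling within the control limits plus 3 SD of them, cut at about 14% in these data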;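 also: 0% = plate median of compound wells and 100% = 10 µM Aha-Tn7 peptide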
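System: human fibrin DD(E); quantity: Fibrin-DD(E) at 2 µM final; also added: fluorescent Tn7 probe at 0.1 µM; compound dosing: single nominal test concentration of 8.3 µM per compound; schedule: 10 min preincubation, 3 h with tracer, room temperature; detection: fluorescence polarization of the labelled Tn7 tracer; repeats: one replicate per compound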
FID counter = counter-screen for HCV NS3 helicase inhibitors: DNA intercalator displacement. DNA fluorescent intercalator displacement, fluorescence. inhibition, % at 7.9 µM. hit rate 0.17% among 290,000. AID 1845; in the data active = inhibition above about 37%;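 also: 0% = vehicle and 100% = reference compound; higher means more ethidium bromide displaced from hairpin DNA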
PLC-beta3 inh = PLC-beta3 (human) inhibition, primary screen; Q01970; inhibition, % at 12.2 µM; Purified PLC-beta3, fluorogenic substrate, fluorescence; hit rate 0.18% among 370,000; AID 720704; in the data active = inhibition above about 11%;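 also: 0% = median of compound wells on plate and 100% = full blocker control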
PLC-gamma1 inh = PLC-gamma1 (human) inhibition, primary screen; P19174; purified PLC-gamma1, fluorogenic substrate, fluorescence; inhibition, % at 12.2 µM; hit rate 0.84% among 370,000
Tn6 DDE FP = inhibitors of Tn6 peptide binding to human fibrin DD(E). Fibrin DD(E) TRITC-Tn6 fluorescence polarization displacement. AID 720509. inhibition, % at 8.3 µM. hit rate 0.21% among 370,000;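 active = inhibition above a per-campaign cutoff: mean of compounds within control limits plus 3 SD, cut at about 15% in these data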;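 also: 0% = median of all compound wells on the plate and 100% = blocking peptide control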
PLCgamma1 ctr = counter-screen for PLC-beta3 inhibitors: inhibitors of human PLC-gamma1; shares compounds with PLC-gamma1 inh; purified PLC-gamma1, fluorogenic substrate, fluorescence; inhibition, % at 12.3 µM; hit rate 3.1% among 3,300; AID 743258
PLCbeta3 conf = confirmation of human PLC-beta3 inhibitors; inhibition, % at 12.3 µM; hit rate 1% among 3,300; purified PLC-beta3, fluorogenic substrate fluorescence; shares compounds with PLC-gamma1 inh; AID 743261; in the data active = inhibition above about 11%
* marks the source's active call; other numbers are inactive results. Rule as the data show it, unless noted: active = inhibition above about 9.5%; inactive = the rest.

Results for CN(c1ccc(F)cc1)S(=O)(=O)c1ccc(Cl)c(C(=O)Nc2ccncc2)c1 ?
Tn7 DDE FP: -6.3; PLC-beta3 inh: -7.3; PLC-gamma1 inh: 1.5; Tn6 DDE FP: 1.6

How did CO/N=C/C(C#N)=C/c1ccc(OC)cc1 do in these assays?
Tn7 DDE FP: -13.0; FID counter: -1.6; PLC-beta3 inh: 7.3; PLC-gamma1 inh: 14.7*; Tn6 DDE FP: -3.5; PLCgamma1 ctr: -1.9; PLCbeta3 conf: 1.3

Results for Cc1ccc(S(=O)(=O)CCc2nc3ccccc3[nH]2)cc1 ?
Tn7 DDE FP: 5.2; FID counter: 2.0; PLC-beta3 inh: -5.6; PLC-gamma1 inh: 5.8; Tn6 DDE FP: -3.4

What do the screens show for `Nc1n[nH]c(N)c1N=Nc1ccc(Cl)cc1`?
Tn7 DDE FP: 4.0; FID counter: 2.3; PLC-beta3 inh: 14.4*; PLC-gamma1 inh: 19.8*; Tn6 DDE FP: -4.6; PLCgamma1 ctr: 6.0; PLCbeta3 conf: 6.0

What do the screens show for `CC(Oc1ccc2oc(-c3ccccc3)c(C(=O)O)c2c1)C(=O)O` (configuration not stated)?
Tn7 DDE FP: -5.6; FID counter: 1.6; PLC-beta3 inh: -348.4; PLC-gamma1 inh: -273.0; Tn6 DDE FP: 2.0

Results for COc1ccc(/C=C/c2c(-c3ccc(OC)cc3)sc3cc(OC)c(OC)cc23)cc1 ?
Tn7 DDE FP: -7.7; PLC-beta3 inh: -170.8; PLC-gamma1 inh: -133.4; Tn6 DDE FP: -2.8

Results for O=C(O)C[C@H]1c2cc(F)ccc2S(=O)(=O)N1C1CCCC1 ?
Tn7 DDE FP: 4.6; PLC-beta3 inh: 1.1; PLC-gamma1 inh: 10.1*; Tn6 DDE FP: -5.0; PLCgamma1 ctr: 6.1; PLCbeta3 conf: 5.2

Results for Cc1cccc(N2CCN(C(=O)c3oc4ccc(Br)cc4c3C)CC2)c1C ?
Tn7 DDE FP: -5.3; PLC-beta3 inh: -9.4; PLC-gamma1 inh: -2.3; Tn6 DDE FP: -3.8

What do the screens show for `Cc1sc2ccccc2c1CNC[C@H]1O[C@@H](n2cnc(C(N)=O)n2)[C@H](O)[C@@H]1O`?
Tn7 DDE FP: -0.5; PLC-beta3 inh: 2.7; PLC-gamma1 inh: 9.8*; Tn6 DDE FP: -6.3; PLCgamma1 ctr: -4.1; PLCbeta3 conf: -3.1

What do the screens show for `CN(c1ccccc1)S(=O)(=O)c1ccc(Cl)c(C(=O)Nc2ccncc2)c1`?
Tn7 DDE FP: 2.2; PLC-beta3 inh: 1.6; PLC-gamma1 inh: 9.8*; Tn6 DDE FP: 1.0; PLCgamma1 ctr: -5.6; PLCbeta3 conf: -6.3

How did Cc1ncc([N+](=O)[O-])n1CCOC(=O)c1ccccc1 do in these assays?
Tn7 DDE FP: 1.7; FID counter: 2.7; PLC-beta3 inh: 12.5*; PLC-gamma1 inh: 10.1*; Tn6 DDE FP: 3.3; PLCgamma1 ctr: -3.3; PLCbeta3 conf: 0.5

Results for O=c1[nH]c2ccccc2nc1/C=C/c1ccc(O)cc1 ?
Tn7 DDE FP: -5.1; FID counter: 6.0; PLC-beta3 inh: -433.6; PLC-gamma1 inh: -391.7; Tn6 DDE FP: -10.6

How did O=C(NCc1ccccc1)C(=O)NCC(c1ccco1)N1CCOCC1 (configuration not stated) do in these assays?
FID counter: -4.5

How did N#Cc1c(N2CCOCC2)nsc1-c1ccc(C(F)(F)F)cc1 do in these assays?
Tn7 DDE FP: 0.2; FID counter: -6.4; PLC-beta3 inh: -20.8; PLC-gamma1 inh: -11.7; Tn6 DDE FP: -4.4

How did NC(CCc1ccccc1)c1csc(NC(=O)Nc2ccccc2Oc2ccccc2)n1 (configuration not stated) do in these assays?
Tn7 DDE FP: -5.5; PLC-beta3 inh: 6.2; PLC-gamma1 inh: 16.5*; Tn6 DDE FP: -8.7; PLCgamma1 ctr: -1.2; PLCbeta3 conf: -3.4

Results for O=C(CCC(=O)Nc1ccccc1Cl)NNC(=O)NC1CCCCC1 ?
Tn7 DDE FP: 6.2; FID counter: -12.9; PLC-beta3 inh: -8.7; PLC-gamma1 inh: 0.4; Tn6 DDE FP: -2.9

Results for CCOC(=O)C1CCN(C(=O)C(C)Sc2ccc(Cl)cc2)CC1 (configuration not stated) ?
Tn7 DDE FP: 5.2; FID counter: -25.1; PLC-beta3 inh: -1.9; PLC-gamma1 inh: -0.8; Tn6 DDE FP: -9.3
